The results in this text go back to ChEMBL document CHEMBL3627614, “Structure-based design, synthesis, X-ray studies, and biological evaluation of novel HIV-1 protease inhibitors containing isophthalamide-derived P2-ligands” (Bioorg Med Chem Lett, 2015).

The target in experiment [1] is Protease (Human immunodeficiency virus 1, UniProt Q9YQ12). In words: Inhibition of HIV-1 protease by fluorometric assay. In short, it runs like this:
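Run by a previously published protease assay protocol, with inhibitory potency reported as the inhibition constant Ki.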

The test system of experiment [2] is Human immunodeficiency virus 1. The experiment can be described thus: Antiviral activity against HIV-1 LAI infected in MT-2 cells measured after 7 days by MTT assay. Conditions: Human immunodeficiency virus 1, LAI, MT2, 168 h. The class given is functional, organism-based.

Protease, sequence (Q9YQ12 whole entry): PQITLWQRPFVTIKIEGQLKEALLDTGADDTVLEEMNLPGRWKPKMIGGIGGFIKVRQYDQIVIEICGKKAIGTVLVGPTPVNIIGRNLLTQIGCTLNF

In general, Ki refers to a dissociation constant, usually derived from enzyme kinetics or from competition with a known ligand. Higher therefore signals a looser hold on the target. Molecule `CCCNC(=O)c1cccc(C(=O)N[C@@H](Cc2ccccc2)[C@H](O)CN(CC(C)C)S(=O)(=O)c2ccc(OC)cc2)c1` displayed an inhibitory constant (Ki) in experiment [1] of 25.1 nM.
By IC50 is commonly meant the point on the concentration scale where inhibition reaches its midpoint. High values mean lower potency, low ones higher potency. `CCCN(CCC)C(=O)c1cccc(C(=O)N[C@@H](Cc2ccccc2)[C@H](O)CN(CC(C)C)S(=O)(=O)c2ccc(OC)cc2)c1`: the inhibition constant Ki in experiment [1] is 12.4 nM. This molecule also displayed a half-maximal inhibitory concentration (IC50) in experiment [2] above 1000 nM.
Taken in the same sequence, the figures for `COC[C@@H]1C[C@H](O)CN1C(=O)c1cccc(C(=O)N[C@@H](Cc2ccccc2)[C@H](O)CN(CC(C)C)S(=O)(=O)c2ccc(OC)cc2)c1` were 1.5 nM and above 1000 nM.
Consider `COc1ccc(S(=O)(=O)N(CC(C)C)C[C@@H](O)[C@H](Cc2ccccc2)NC(=O)c2cccc(C(=O)N3CCOCC3)c2)cc1`, for which the Ki in experiment [1] was found to be 0.42 nM. Moreover, in experiment [2], 25 nM corresponded to half-maximal inhibition (IC50).
In experiment [1], `COC[C@@H]1C[C@@H](O)CN1C(=O)c1cccc(C(=O)N[C@@H](Cc2ccccc2)[C@H](O)CN(CC(C)C)S(=O)(=O)c2ccc(OC)cc2)c1` returned a Ki of 2.85 nM. The molecule further registered a concentration for half-maximal inhibition (IC50) in experiment [2] of 178 nM.
Taken in the same sequence, the figures for `COCc1coc(CN(C)C(=O)c2cccc(C(=O)N[C@@H](Cc3ccccc3)[C@H](O)CN(CC(C)C)S(=O)(=O)c3ccc(OC)cc3)c2)n1` were 0.31 nM and 25 nM.
For the molecule `CCCN(C)C(=O)c1cc(OC)cc(C(=O)N[C@@H](Cc2ccccc2)[C@H](O)CN(CC(C)C)S(=O)(=O)c2ccc(OC)cc2)c1`, the inhibition constant (Ki) in experiment [1] was determined as 20.4 nM.
Same read-out and setting: next, `Cc1coc(CN(C)C(=O)c2cccc(C(=O)N[C@@H](Cc3ccccc3)[C@H](O)CN(CC(C)C)S(=O)(=O)c3ccc(CO)cc3)c2)n1`: 0.63 nM.
Regarding `COC[C@H]1C[C@@H](O)CN1C(=O)c1cccc(C(=O)N[C@@H](Cc2ccccc2)[C@H](O)CN(CC(C)C)S(=O)(=O)c2ccc(OC)cc2)c1`, the inhibition constant Ki in experiment [1] was 0.27 nM. In addition, the IC50 in experiment [2] worked out at 190 nM.
In the same order, the values of `COC[C@H]1C[C@H](O)CN1C(=O)c1cccc(C(=O)N[C@@H](Cc2ccccc2)[C@H](O)CN(CC(C)C)S(=O)(=O)c2ccc(OC)cc2)c1` are 0.27 nM and 389 nM.
`CCCN(C)C(=O)c1cc(NC)cc(C(=O)N[C@@H](Cc2ccccc2)[C@H](O)CN(CC(C)C)S(=O)(=O)c2ccc(OC)cc2)c1`: affinity in experiment [1] was put at a Ki of 158 nM.
With `COc1ccc(S(=O)(=O)N(CC(C)C)C[C@@H](O)[C@H](Cc2ccccc2)NC(=O)c2cccc(C(=O)N3CCN(C)CC3)c2)cc1`, affinity in experiment [1] was put at a Ki of 0.54 nM. In experiment [2], this molecule showed a 50% inhibitory concentration (IC50) of 45 nM.
Turning to `CCCN(C)C(=O)c1cccc(C(=O)N[C@@H](Cc2ccccc2)[C@H](O)CN(CC(C)C)S(=O)(=O)c2ccc(OC)cc2)c1`, in experiment [1], the inhibitory constant (Ki) turned out to be 5.1 nM.
With `COc1ccc(S(=O)(=O)N(CC(C)C)C[C@@H](O)[C@H](Cc2ccccc2)NC(=O)c2cc(C)cc(C(=O)N(C)Cc3nc(C)oc3C)c2)cc1`, the affinity in experiment [1], expressed as Ki, was 0.21 nM. This molecule also yielded a concentration for half-maximal inhibition (IC50) in experiment [2] of 31 nM.
In the same order, the values of `COc1ccc(S(=O)(=O)N(CC(C)C)C[C@@H](O)[C@H](Cc2ccccc2)NC(=O)c2cccc(C(=O)N(C)Cc3nc(C)oc3C)c2)cc1` are 0.17 nM and 14 nM.
